# Assay results reported in ChEMBL document CHEMBL5303300, “EUbOPEN Chemogenomics Library - Multiplex” (2023).
# Several values for one entry are separate records, joined by “and”; a condition that tells them apart may be missing. Equal values may be shown once.
# System: U2OS
# Experiment: Multiplex assay against U2OS
# Type: toxicity, cell-based
# Settings: human, number of replicates 2
# In short: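 Live cells carried four stains from seeding: Hoechst33342, BioTracker Green Microtubule Cytoskeleton Dye, MitoTracker Red and Annexin V Alexa Fluor 680. They were imaged on a CQ1 microscope at 37°C and 5% CO2 after compound addition. Using CellPathfinder machine-learning gating, cells were split into Hoechst high-intensity objects or normal cells, normal cells into healthy, pyknosed or fragmented nuclei, and pyknosed cells into mitotic or apoptotic; tubulin, mitochondrial-mass and membrane-permeability phenotypes are per cents of healthy-nucleus cells.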
# [1] = 12 h, 1 µM, compound concentration 1 uM
# [2] = 12 h, 10 µM, compound concentration 10 uM
# [3] = 24 h, 1 µM, compound concentration 1 uM
# [4] = 24 h, 10 µM, compound concentration 10 uM
# [5] = 48 h, 1 µM, compound concentration 1 uM
# [6] = 48 h, 10 µM, compound concentration 10 uM
compound,measurement,setting,value
Cc1cc(NC(=O)c2cccc(NC(=O)/C=C/CN(C)C)c2)ccc1Nc1nccc(-c2cccnc2)n1,Population Apoptotic (%),[1],100% and 77%
same,Population Healthy Nuclei (%),[1],55% and 82%
same,Population Hoechst High Intensity Objects (%),[1],0%
same,Population Membrane Permeable-Phenotype (%),[1],0%
same,Population Mitochondria Different-Phenotype (%),[1],4% and 0%
same,Population Mitotic Cells (%),[1],0% and 22%
same,Population Normal (%),[1],100%
same,Population Pyknosed Nuclei (%),[1],4% and 12%
same,Population Tubulin-Different-Phenotype (%),[1],70% and 87%
same,Population Apoptotic (%),[2],75%
same,Population Fragmented Nuclei (%),[2],9% and 3%
same,Population Healthy Nuclei (%),[2],61% and 65%
same,Population Hoechst High Intensity Objects (%),[2],0%
same,Population Membrane Permeable-Phenotype (%),[2],15% and 21%
same,Population Mitochondria Different-Phenotype (%),[2],23% and 18%
same,Population Mitotic Cells (%),[2],25% and 24%
same,Population Normal (%),[2],100%
same,Population Pyknosed Nuclei (%),[2],28% and 31%
same,Population Tubulin-Different-Phenotype (%),[2],76% and 43%
same,Population Apoptotic (%),[3],33% and 86%
same,Population Healthy Nuclei (%),[3],60% and 83%
same,Population Hoechst High Intensity Objects (%),[3],0%
same,Population Membrane Permeable-Phenotype (%),[3],3% and 1%
same,Population Mitochondria Different-Phenotype (%),[3],3% and 0%
same,Population Normal (%),[3],100%
same,Population Pyknosed Nuclei (%),[3],6% and 9%
same,Population Tubulin-Different-Phenotype (%),[3],66% and 90%
same,Population Apoptotic (%),[4],92% and 85%
same,Population Fragmented Nuclei (%),[4],15% and 10%
same,Population Healthy Nuclei (%),[4],26% and 35%
same,Population Hoechst High Intensity Objects (%),[4],4% and 1%
same,Population Membrane Permeable-Phenotype (%),[4],41% and 23%
same,Population Mitochondria Different-Phenotype (%),[4],41% and 38%
same,Population Mitotic Cells (%),[4],7% and 14%
same,Population Normal (%),[4],95% and 98%
same,Population Pyknosed Nuclei (%),[4],58% and 53%
same,Population Tubulin-Different-Phenotype (%),[4],91% and 61%
same,Population Apoptotic (%),[5],37% and 75%
same,Population Fragmented Nuclei (%),[5],18% and 6%
same,Population Healthy Nuclei (%),[5],69% and 86%
same,Population Hoechst High Intensity Objects (%),[5],0%
same,Population Membrane Permeable-Phenotype (%),[5],4% and 1%
same,Population Mitochondria Different-Phenotype (%),[5],2% and 1%
same,Population Mitotic Cells (%),[5],62% and 24%
same,Population Normal (%),[5],100%
same,Population Pyknosed Nuclei (%),[5],12% and 7%
same,Population Tubulin-Different-Phenotype (%),[5],68% and 91%
same,Population Apoptotic (%),[6],96% and 95%
same,Population Healthy Nuclei (%),[6],11% and 9%
same,Population Hoechst High Intensity Objects (%),[6],10% and 2%
same,Population Membrane Permeable-Phenotype (%),[6],100% and 92%
same,Population Mitochondria Different-Phenotype (%),[6],100% and 53%
same,Population Mitotic Cells (%),[6],3% and 4%
same,Population Normal (%),[6],89% and 97%
same,Population Pyknosed Nuclei (%),[6],67% and 84%
same,Population Tubulin-Different-Phenotype (%),[6],100% and 84%
COc1ccc(NC(=O)c2ccc(-c3ccc(-c4noc(C)n4)cc3C)cc2)cc1OCCN(C)C.Cl,Population Apoptotic (%),[1],40% and 45%
same,Population Healthy Nuclei (%),[1],61% and 83%
same,Population Hoechst High Intensity Objects (%),[1],0%
same,Population Membrane Permeable-Phenotype (%),[1],5% and 4%
same,Population Mitochondria Different-Phenotype (%),[1],5% and 13%
same,Population Mitotic Cells (%),[1],60% and 55%
same,Population Normal (%),[1],100%
same,Population Pyknosed Nuclei (%),[1],16% and 11%
same,Population Tubulin-Different-Phenotype (%),[1],36% and 40%
same,Population Apoptotic (%),[2],76% and 60%
same,Population Fragmented Nuclei (%),[2],10% and 23%
same,Population Healthy Nuclei (%),[2],43% and 51%
same,Population Hoechst High Intensity Objects (%),[2],1% and 0%
same,Population Membrane Permeable-Phenotype (%),[2],34% and 30%
same,Population Mitochondria Different-Phenotype (%),[2],67% and 85%
same,Population Mitotic Cells (%),[2],23% and 40%
same,Population Normal (%),[2],98% and 100%
same,Population Pyknosed Nuclei (%),[2],46% and 25%
same,Population Tubulin-Different-Phenotype (%),[2],93% and 100%
same,Population Apoptotic (%),[3],55% and 51%
same,Population Healthy Nuclei (%),[3],55% and 78%
same,Population Hoechst High Intensity Objects (%),[3],2% and 0%
same,Population Membrane Permeable-Phenotype (%),[3],5%
same,Population Mitochondria Different-Phenotype (%),[3],15% and 17%
same,Population Mitotic Cells (%),[3],44% and 48%
same,Population Normal (%),[3],97% and 99%
same,Population Pyknosed Nuclei (%),[3],25% and 15%
same,Population Tubulin-Different-Phenotype (%),[3],35% and 34%
same,Population Apoptotic (%),[4],63% and 86%
same,Population Fragmented Nuclei (%),[4],16% and 6%
same,Population Healthy Nuclei (%),[4],32%
same,Population Hoechst High Intensity Objects (%),[4],0%
same,Population Membrane Permeable-Phenotype (%),[4],58% and 79%
same,Population Mitochondria Different-Phenotype (%),[4],75% and 89%
same,Population Mitotic Cells (%),[4],36% and 13%
same,Population Normal (%),[4],100% and 99%
same,Population Pyknosed Nuclei (%),[4],51% and 61%
same,Population Tubulin-Different-Phenotype (%),[4],100% and 98%
same,Population Apoptotic (%),[5],77% and 72%
same,Population Fragmented Nuclei (%),[5],16% and 7%
same,Population Healthy Nuclei (%),[5],65% and 77%
same,Population Hoechst High Intensity Objects (%),[5],2% and 0%
same,Population Membrane Permeable-Phenotype (%),[5],6%
same,Population Mitochondria Different-Phenotype (%),[5],3% and 12%
same,Population Mitotic Cells (%),[5],22% and 27%
same,Population Normal (%),[5],98% and 100%
same,Population Pyknosed Nuclei (%),[5],18% and 15%
same,Population Tubulin-Different-Phenotype (%),[5],37% and 40%
same,Population Apoptotic (%),[6],95% and 98%
same,Population Fragmented Nuclei (%),[6],21% and 14%
same,Population Healthy Nuclei (%),[6],18% and 6%
same,Population Hoechst High Intensity Objects (%),[6],2% and 1%
same,Population Membrane Permeable-Phenotype (%),[6],85% and 92%
same,Population Mitochondria Different-Phenotype (%),[6],71% and 100%
same,Population Mitotic Cells (%),[6],4% and 1%
same,Population Normal (%),[6],97% and 98%
same,Population Pyknosed Nuclei (%),[6],59% and 79%
same,Population Tubulin-Different-Phenotype (%),[6],100% and 92%
